Records with an inconclusive call do not appear. Calls of active or inactive are those of the source.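 The calls were made as follows, unless noted: active = inhibition over a set limit, the all-compound mean plus 3 SD, in both replicate runs; inconclusive = over that limit in just one replicate run; inactive = at or under that limit in both runs.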
How the values were obtained:
[1] = OD615 S. cerevisiae growth inhibition, permissive medium, pilot counter-assay, permissive growth control for S. cerevisiae lifespan shortening project (AID 705;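 active = growth inhibition above 25% in both replicates, a cutoff set 3 SD above the mean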); details: OD615, 24 h, at 10 µM, active compounds read high
Summary of the method: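 System: S. cerevisiae with engineered DeaD lifespan system / Measured by: absorbance (optical density) at 615 nm / Read-out: reduction in yeast growth (OD615) / Times: 4 h cell pre-growth, 24 h exposure at 30 °C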

[2] = Restrictive medium S. cerevisiae growth inhibition, OD615, pilot screen of yeast lifespan reduction project, restrictive growth control (AID 706;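 active = growth inhibition above a set limit, 3 SD over mean compound inhibition, in both replicates, cut at about 43% in these data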;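 also: modified DeaD lifespan yeast strain shifted to restrictive glucose medium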); details: OD615, 48 h, at 10 µM, active compounds read high
Summary of the method: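 System: Engineered S. cerevisiae DeaD strain | Buffer or medium: Glucose-based CSMM-D restrictive medium | Schedule: 4 h pre-incubation, 48 h exposure at 30 °C | Technique: Optical density at 615 nm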

[3] = viability gain of MRP-1-high H69AR cells under doxorubicin, pilot screen, MRP-1 activator project, CellTiter-Glo, duplicate (AID 807;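 active = viability increase at or above a cutoff of the median across tested compounds plus 3 SD, cut at about 8.5% in these data, passing the limit was not always enough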;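 also: compound pretreatment 18-22 h then 72 h combined with doxorubicin; 0% = doxorubicin alone and 100% = vehicle without doxorubicin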); details: H69AR viability with doxorubicin, CellTiter-Glo luminescence; at 10 µM; active compounds read high
[4] = growth suppression of beta-catenin knockout HCT116, pilot screen, human colon tumor cells (AID 823;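 active = cell viability at or below a set limit in both duplicate runs, the limit being the all-compound median minus 4 SD, cut at about 23% in these data, passing the limit was not always enough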;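 also: 0% = wells killed by 20 µM Hyamine and 100% = untreated DMSO cell wells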); details: CellTiter-Glo, 60 h, at 10 µM, active compounds read low
[5] = growth suppression of PTEN-deleted HCT116, pilot screen, cell-based, HCT116 clonal line, CellTiter-Glo (AID 824;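 active = viability at or below 27.92% in each of two runs, the all-compound median minus 4 SD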;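 also: 0% = 20 µM Hyamine control and 100% = vehicle cell control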); details: 60 h, at 10 µM, active compounds read low
[6] = inhibitors of the yeast RAM network, pilot screen, dse1pr::URA3 reporter, 5-FOA selection (AID 869);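 also: 0% = DMSO wells with no growth and 100% = 10 µM 1-NA-PP1 with full growth; RAM network block rescues cells from 5-FOA so hits raise OD615 growth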; details: S. cerevisiae dse1pr::URA3 5-FOA growth, OD615, 2 d; at 10 µM; active compounds read high; strain carries analog-sensitive mutant Cbk1 kinase
[7] = RAM signaling pathway blockade in yeast – S. cerevisiae, Pdr1DBD-CYC8 efflux-inhibited sensitized strain, primary screen (AID 1298;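 active = RAM network inhibition above 8.4% in each of two replicates, 3 SD over the compound average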;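 also: 0% = DMSO untreated cells without growth and 100% = 10 µM 1-NA-PP1 full growth; higher means more yeast growth rescued from 5-FOA killing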); details: S. cerevisiae cbk1-as DSE1-URA3 strain, 5-FOA growth OD615, 2 d; at 50 µM; active compounds read high

CCOC(=O)C1C(=O)CC(C)(O)C(C(=O)OCC)C1/C=C/c1ccccc1 (stereo unspecified)
inactive: growth inhibition [1] -4.58% | growth inhibition [2] 2.66% | viability increase [3] -3.71% | viability [4] 94.4% | viability [5] 83.1% | inhibition [6] 0.605% | RAM network inhibition [7] 7.42%

CC1CCN(c2nnc(N3CCC(C)CC3)c3ccccc23)CC1
inactive: growth inhibition [1] -19.1% | growth inhibition [2] -14.8% | viability increase [3] -3.17% | viability [4] 84% | viability [5] 81.8% | inhibition [6] 1.98% | RAM network inhibition [7] 4.58%

CCn1cc(C(=O)NCCCN2CCC(C)CC2)c2cc(OC)c(OC)cc2c1=O
inactive: growth inhibition [1] -7.74% | growth inhibition [2] 6.7% | viability increase [3] -3.47% | viability [4] 99.3% | viability [5] 92% | inhibition [6] 1.77% | RAM network inhibition [7] 1.99%

CCOC(=O)C1=C(C)Nc2nc(C)nn2C1c1ccc(OCC)c(OC)c1 (stereo unspecified)
inactive: growth inhibition [1] -8.05% | growth inhibition [2] -3.29% | viability increase [3] -4.07% | viability [4] 101% | viability [5] 99% | inhibition [6] 1.44% | RAM network inhibition [7] 0.63%

O=C(Cc1ccccc1)n1nc(-c2ccccc2)nc1NCc1ccco1
inactive: growth inhibition [1] -16.6% | growth inhibition [2] -14.8% | viability increase [3] -2.03% | viability [4] 99.5% | viability [5] 98.1% | inhibition [6] 1.27% | RAM network inhibition [7] 4.38%

COc1cccc2c(=O)n(CC(=O)N3CCN(c4ccccc4)CC3)ccc12
inactive: growth inhibition [1] -7.37% | growth inhibition [2] -7.01% | viability increase [3] -0.94% | viability [4] 99.7% | viability [5] 98.1% | inhibition [6] 1.39% | RAM network inhibition [7] 4.22%

COc1ccc(OC)c(-c2nnc(NC(=O)C(C)Sc3nncn3C)s2)c1 (stereo unspecified)
inactive: growth inhibition [1] -1.32% | growth inhibition [2] 23.7% | viability increase [3] -4.48% | viability [4] 106% | viability [5] 95.5% | inhibition [6] 0.65% | RAM network inhibition [7] 0.37%

Nc1ccc2nc3n(c(=O)c2c1)CCC3
inactive: growth inhibition [1] -2.62% | growth inhibition [2] 4.83% | viability increase [3] 1.87% | viability [4] 104% | viability [5] 108% | inhibition [6] 1.44% | RAM network inhibition [7] 3.92%

CC(C)Cn1c(CN2C(=O)c3ccccc3C2=O)nc2ccccc2c1=O
inactive: growth inhibition [1] -8.43% | growth inhibition [2] -9.18% | viability increase [3] -0.19% | viability [4] 98.4% | viability [5] 93.4% | inhibition [6] 3.54% | RAM network inhibition [7] 5.36%

O=C(CCSCCC(=O)NCc1ccco1)NCc1ccco1
inactive: growth inhibition [1] 3.59% | growth inhibition [2] 10.5% | viability increase [3] -1.12% | viability [4] 89% | viability [5] 96% | inhibition [6] 0.745% | RAM network inhibition [7] 6.5%

Cc1ccc2c(CC(=O)O)coc2c1
inactive: growth inhibition [1] -5.59% | growth inhibition [2] 27.6% | viability increase [3] -0.46% | viability [4] 89.3% | viability [5] 97.5% | inhibition [6] -0.825% | RAM network inhibition [7] -1.05%

O=C(C1=C(O)C(=O)N(c2ncccn2)C1c1cccs1)c1ccco1 (stereo unspecified)
inactive: growth inhibition [1] 0.75% | growth inhibition [2] 7.12% | viability increase [3] -4.29% | viability [4] 86.5% | viability [5] 85.3% | inhibition [6] 1.54% | RAM network inhibition [7] 1.69%

CCCCNC(=O)C1c2cc(OC)c(OC)cc2C(=O)N(C)C1c1ccc(OC)cc1 (stereo unspecified)
inactive: growth inhibition [1] -7.31% | growth inhibition [2] -7.21% | viability increase [3] -2.49% | viability [4] 92.5% | viability [5] 98.4% | inhibition [6] 1.63% | RAM network inhibition [7] 1.97%

CCOC(=O)Cc1csc(NC(=O)Nc2ccccc2)n1
inactive: growth inhibition [1] -11.8% | growth inhibition [2] -12.1% | viability increase [3] -0.81% | viability [4] 53.2% | viability [5] 53.2% | inhibition [6] 0.665% | RAM network inhibition [7] 4.19%

OC(C#CCN1CCOCC1)c1cccs1 (stereo unspecified)
inactive: growth inhibition [1] -5.03% | growth inhibition [2] 2.95% | viability increase [3] -0.71% | viability [4] 102% | viability [5] 98.4% | inhibition [6] 2.15% | RAM network inhibition [7] 4.66%

CCOc1ccc(N=Cc2c(O)cc(C)oc2=O)cc1
inactive: growth inhibition [1] -1.27% | growth inhibition [2] 8.93% | viability increase [3] -2.82% | viability [4] 107% | viability [5] 101% | inhibition [6] 1.21% | RAM network inhibition [7] 1.99%

CN(C)c1ccc(NC(=O)Cn2c(=O)n(Cc3ccccc3)c(=O)c3ccccc32)cc1
inactive: growth inhibition [1] -0.65% | growth inhibition [2] 1.48% | viability increase [3] 3% | viability [4] 83.2% | viability [5] 88.3% | inhibition [6] 0.52% | RAM network inhibition [7] 8.96%

O=C(NCCc1cn2ccsc2n1)c1cccs1
inactive: growth inhibition [1] -14.1% | growth inhibition [2] -12.4% | viability increase [3] -1.75% | viability [4] 105% | viability [5] 102% | inhibition [6] 1.29% | RAM network inhibition [7] 3.51%

O=C1CC(c2ccc(S(=O)(=O)NCc3ccncc3)cc2)CN1 (stereo unspecified)
inactive: growth inhibition [1] -10.3% | growth inhibition [2] -7.88% | viability increase [3] -0.07% | viability [4] 99.7% | viability [5] 97.2% | inhibition [6] 1.73% | RAM network inhibition [7] 1.15%

O=C(Nc1nnc(CC(=O)N2CCCC2)s1)c1cnccn1
inactive: growth inhibition [1] -3.58% | growth inhibition [2] 4.7% | viability increase [3] -1.2% | viability [4] 104% | viability [5] 100% | inhibition [6] 1.66% | RAM network inhibition [7] -0.94%

CC(C)CC(=O)Nc1c2c(nn1-c1ccc(F)cc1)CSC2
inactive: growth inhibition [1] -13.9% | growth inhibition [2] -14.5% | viability increase [3] -1.7% | viability [4] 91.1% | viability [5] 90.9% | inhibition [6] 1.46% | RAM network inhibition [7] 5.43%

Cc1ccc(CC(CC(=O)O)C(=O)NC2CCCCC2)cc1 (stereo unspecified)
inactive: growth inhibition [1] -8.33% | growth inhibition [2] -0.295% | viability increase [3] -0.76% | viability [4] 101% | viability [5] 99.2% | inhibition [6] 2.5% | RAM network inhibition [7] 3.83%

COc1cccc(C2CC(c3cccc(C)c3)n3ncnc3N2)c1 (stereo unspecified)
inactive: growth inhibition [1] -9.14% | growth inhibition [2] -3.84% | viability increase [3] -2.07% | viability [4] 90% | viability [5] 90.4% | inhibition [6] 0.92% | RAM network inhibition [7] 0.74%

CC1CN(S(=O)(=O)c2ccc(Cl)c(S(=O)(=O)N3CC(C)OC(C)C3)c2)CC(C)O1 (stereo unspecified)
inactive: growth inhibition [1] -13.5% | growth inhibition [2] -17.1% | viability increase [3] -0.41% | viability [4] 89% | viability [5] 87.1% | inhibition [6] 4.11% | RAM network inhibition [7] 1.17%

COc1ccc(N2CSC3=C(C#N)C(c4cc(OC)c(OC)cc4OC)CC(=O)N3C2)c(OC)c1 (stereo unspecified)
inactive: growth inhibition [1] -2.5% | growth inhibition [2] 31.1% | viability increase [3] -5.15% | viability [4] 71.6% | viability [5] 76.7% | inhibition [6] 1.16% | RAM network inhibition [7] 2.63%

COc1cccc(-c2nc(CS(=O)CC(=O)O)c(C)o2)c1 (stereo unspecified)
inactive: growth inhibition [1] -1.73% | growth inhibition [2] 2.52% | viability increase [3] -0.27% | viability [4] 99.9% | viability [5] 99.5% | inhibition [6] 1.31% | RAM network inhibition [7] 4.89%

COc1ccccc1NC(=O)C1C2C=CC3(CN(Cc4cccnc4)C(=O)C13)O2 (stereo unspecified)
inactive: growth inhibition [1] 6% | growth inhibition [2] 4.22% | viability increase [3] 0.16% | viability [4] 98.2% | viability [5] 103% | inhibition [6] -0.25% | RAM network inhibition [7] -0.51%

Cc1cc(C)n2nc(S(=O)(=O)NCCc3ccccc3)nc2n1
inactive: growth inhibition [1] -6.26% | growth inhibition [2] -8.79% | viability increase [3] -0.6% | viability [4] 111% | viability [5] 100% | inhibition [6] 2.72% | RAM network inhibition [7] 1.3%

O=C(O)C1C2C=CC(C2)C1C(=O)NCCc1cccc(Cl)c1 (stereo unspecified)
inactive: growth inhibition [1] -2.6% | growth inhibition [2] 3.11% | viability increase [3] -1.41% | viability [4] 104% | viability [5] 94.7% | inhibition [6] 0.045% | RAM network inhibition [7] 2.92%

Cc1ccc(C)c(Nc2ncnc3nc[nH]c23)c1
inactive: growth inhibition [1] -3.29% | growth inhibition [2] 0.02% | viability increase [3] -1.34% | viability [4] 103% | viability [5] 103% | inhibition [6] 1.55% | RAM network inhibition [7] 2.66%

COc1ccc(-c2nc(CSCC(=O)N3CCN(C(=O)c4ccco4)CC3)c(C)o2)cc1OC
inactive: growth inhibition [1] -1.3% | growth inhibition [2] 0.055% | viability increase [3] -1.9% | viability [4] 106% | viability [5] 103% | inhibition [6] -0.54% | RAM network inhibition [7] 5.11%

CCOc1ccc(N(CC(=O)Nc2ccc(OC)cc2)S(=O)(=O)c2c(C)noc2C)cc1
inactive: growth inhibition [1] -8.01% | growth inhibition [2] -2.61% | viability increase [3] -3.3% | viability [4] 83.5% | viability [5] 73.9% | inhibition [6] 3.53% | RAM network inhibition [7] 4.12%

CCOC(=O)N1CCC(NC(=O)c2ccc3snnc3c2)CC1
inactive: growth inhibition [1] -6.44% | growth inhibition [2] -4.42% | viability increase [3] -3.44% | viability [4] 98.5% | viability [5] 89.7% | inhibition [6] 0.55% | RAM network inhibition [7] 4.29%

— PubChem BioAssay
